We go through eight compounds from ChEMBL document CHEMBL1125427, “Synthesis of 3-(2-pyridylethyl)benzoxazolinone derivatives: potent analgesic and antiinflammatory compounds inhibiting prostaglandin E2” (1992).

Type in all cases: functional
Assay [1] is filed under the species Mus musculus. Nature of the assay: Analgesic activity in mice. Also noted: concentration or dose not given beside the values. The procedure, abridged:
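Female albino mice (22 ± 2 g, local breed), groups of eight, dosed orally at 100 mg/kg as a suspension in 5% gum arabic syrup. After 1 h, 3% acetic acid was given ip at 300 mg/kg. Stretches were counted over 10 min, starting 5 min after injection. Percent activity = |n − n'|/n × 100 against syrup-only controls (n = 6).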

Assay [2] concerns Mus musculus. Kind of assay: The compound was evaluated for inhibition of edema induced by serotonin at 250 ug/mL. Summed up:
(§1)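 Female albino mice (22 ± 2 g, local breed), six per group, housed in eights with free food and water, acclimatised at least 2 days. Compound given orally at 100 mg/kg; 60 min later 0.01 mL of the phlogistic agent (histamine or serotonin) injected subcutaneously into the right hind paw plantar surface. Paw edema measured with a dial thickness gauge; effect expressed as percent inhibition.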

The subject of assay [3] is Mus musculus. Nature of the assay: The compound was evaluated for inhibition of edema induced by arachidonic acid at 1 mg/mL. Summed up:
(§2)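 Mice, six per group, dosed orally at 100 mg/kg. After 60 min, 0.01 mL of phlogistic agent (arachidonic acid or bradykinin) was injected subcutaneously into the right hind paw plantar surface. Edema was measured by dial thickness gauge and the effect expressed as percent inhibition.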

The test system of assay [4] is Mus musculus. Kind of assay: Inhibitory activity against carrageenan induced paw edema in mice. Further details: concentration or dose not given beside the values.
The test system of assay [5] is Mus musculus. Nature of the assay: The compound was evaluated for inhibition of edema induced by histamine at 10 mg/mL. The procedure, abridged: as §1
In assay [6] the test system is Mus musculus. Nature of the assay: The compound was evaluated for inhibition of edema induced by bradykinin at 100 ug/mL. The procedure, abridged: as §2

`COc1ccc(C(=O)c2ccc3c(c2)oc(=O)n3CCc2ccccn2)cc1` gave an Analgesic activity in the assay filed under Mus musculus [1] of 80.34%. Moreover, the Inhibition with Mus musculus [2] is 9.9%; in the assay with Mus musculus [3], 40%; in the assay with Mus musculus [4] it was 30.8%; in the assay on Mus musculus [5], 5.4%; with Mus musculus [6], 13%.
Compound `CC(=O)c1ccc2c(c1)oc(=O)n2CCc1ccncc1` showed an Analgesic activity in the assay filed under Mus musculus [1] of 38.46%. Also, the Inhibition with Mus musculus [4] is on record as 10.3%.
`CC(=O)c1ccc2c(c1)oc(=O)n2CCc1ccccn1` had an Analgesic activity in the assay filed under Mus musculus [1] of 48.74%. Moreover, in the assay on Mus musculus [4], the Inhibition came to 5.6%.
In the assay filed under Mus musculus [1], `O=C(c1ccccc1Cl)c1cc2oc(=O)n(CCc3ccccn3)c2cc1Cl` displayed an Analgesic activity of 72.67%. In addition, the Inhibition in the assay with Mus musculus [2] is 9%; in the assay with Mus musculus [3], 37%; with Mus musculus [4], 19.7%; in the assay with Mus musculus [5] it was 10%; with Mus musculus [6] it was 7.6%.
`O=C(c1ccccc1)c1ccc2c(c1)oc(=O)n2CCc1ccccn1` displayed an Analgesic activity in the assay listed under Mus musculus [1] of 79.49%. The Inhibition is recorded as 9.8% in the assay with Mus musculus [2]; 32% in the assay with Mus musculus [3]; 37.1% in the assay with Mus musculus [4]; 6% in the assay on Mus musculus [5]; 11% in the assay on Mus musculus [6].
As to `O=C(c1ccc2c(c1)oc(=O)n2CCc1ccncc1)c1ccccc1Cl`, in the assay listed under Mus musculus [1], the Analgesic activity is 84.35%. The Inhibition with Mus musculus [2] stood at 10%; in the assay with Mus musculus [3], 39%; in the assay with Mus musculus [4], 38.6%; in the assay on Mus musculus [5] it was 7.4%; with Mus musculus [6], 7%.
Consider `O=C(c1ccccc1)c1ccc2c(c1)oc(=O)n2CCc1ccncc1`, for which the Analgesic activity in the assay filed under Mus musculus [1] stood at 85.47%. Further, the Inhibition is 14.1% in the assay with Mus musculus [2]; 36.5% in the assay with Mus musculus [3]; 46.5% in the assay on Mus musculus [4]; 8.5% in the assay on Mus musculus [5]; 10% in the assay with Mus musculus [6].
`COc1ccc(C(=O)c2ccc3c(c2)oc(=O)n3CCc2ccncc2)cc1`: the Analgesic activity in the assay listed under Mus musculus [1] amounted to 75.21%. For the same compound, the Inhibition with Mus musculus [2] was found to be 15%; with Mus musculus [3], 32%; in the assay on Mus musculus [4], 25.9%; in the assay with Mus musculus [5] it was 8%; with Mus musculus [6] it was 10%.
